In ChEMBL document CHEMBL1125287, “Synthesis and antifolate evaluation of the 10-propargyl derivatives of 5-deazafolic acid, 5-deazaaminopterin, and 5-methyl-5-deazaaminopterin” (J Med Chem, 1992):
pIC50, pKi: −log10 of the molar value. Blank lines part the entries; values can stand above or below the molecule they belong to.

Key:
[1] = system: L1210; test: Km value for its transport after influx into L1210 cells; format: functional, cell-based; details: Mus musculus
[2] = system: Mus musculus; test: Antitumor effect (3 mg/kg) against EO771 mammary adenocarcinoma in mice measured as Average weight change on day 14.; format: functional
In short: (§1)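 Mice implanted with EO771 mammary adenocarcinoma were dosed once daily for 5 days, starting 1 day after tumor implantation, with 10 mice per group. On day 7 and day 14 the following were recorded: average body weight change in grams, toxic deaths, tumor-free animals and average tumor volume. Volume was calculated as 4/3πr³ in mm³, and T/C is treated/control volume.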

[3] = system: Mus musculus; test: Antitumor effect (3 mg/kg) against EO771 mammary adenocarcinoma in mice measured as Average weight change on day 7.; format: functional; in short: as §1
[4] = system: Mus musculus; test: Antitumor effect (3 mg/kg) against EO771 mammary adenocarcinoma in mice measured as toxic deaths out of 10 mice tested; format: functional
In short: (§2)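 EO771 mammary adenocarcinoma implanted in mice, 10 animals per group. Dosing was once daily for 5 days, starting 1 day after tumor implantation. Toxic deaths were counted over the total on the evaluation day (day 7 or day 14), together with average weight change, tumor volume (4/3πr³, treated/control) and tumor-free animals.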

[5] = system: Mus musculus; test: Antitumor effect (3 mg/kg) against EO771 mammary adenocarcinoma in mice measured as Tumor free/total on day 14; format: functional; in short: as §1
[6] = system: Mus musculus; test: Antitumor effect (3 mg/kg) against EO771 mammary adenocarcinoma in mice measured as Tumor free/total on day 7.; format: functional; in short: as §1
[7] = system: Mus musculus; test: Antitumor effect (3 mg/kg) against EO771 mammary adenocarcinoma in mice measured as T/C(treated/control) on day 14.; format: functional; in short: as §1
[8] = system: Mus musculus; test: Antitumor effect (3 mg/kg) against EO771 mammary adenocarcinoma in mice measured as T/C(treated/control) on day 7.; format: functional; in short: as §1
[9] = system: L1210; test: k value for its transport after efflux through L1210 cells; format: functional, Mus musculus
[10] = system: Mus musculus; test: Antitumor effect (3 mg/kg) against EO771 mammary adenocarcinoma in mice measured as Toxic deaths/total on day 14.; format: functional; in short: as §2
[11] = target: T1, Thymidylate synthase (Homo sapiens, UniProt P04818); test: The compound was tested for its inhibitory activity against thymidylate synthase(TS) derived from K562 cells.; format: cell-based
[12] = target: T2, Dihydrofolate reductase (Mus musculus, UniProt P00375); test: The compound was tested for its inhibitory activity against dihydrofolate reductase(DHFR) derived from L1210 cells.; format: cell-based
T2 sequence (P00375 whole entry): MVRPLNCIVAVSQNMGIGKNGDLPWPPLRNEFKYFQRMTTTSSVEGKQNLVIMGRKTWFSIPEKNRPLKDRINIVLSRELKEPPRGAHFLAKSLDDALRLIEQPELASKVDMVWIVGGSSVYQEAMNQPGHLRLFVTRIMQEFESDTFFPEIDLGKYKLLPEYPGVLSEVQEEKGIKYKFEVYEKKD

[13] = system: L1210; test: The compound was tested for its growth inhibitory activity against L1210 cells; format: functional, cell-based; details: Mus musculus
[14] = system: Mus musculus; test: Antitumor effect (36 mg/kg) against EO771 mammary adenocarcinoma in mice measured as average weight change on day 14.; format: functional; in short: as §1
[15] = system: Mus musculus; test: Antitumor effect (36 mg/kg) against EO771 mammary adenocarcinoma in mice measured as Tumor free/total on day 14.; format: functional; in short: as §1
[16] = system: Mus musculus; test: Antitumor effect (36 mg/kg) against EO771 mammary adenocarcinoma in mice measured as Tumor free/total on day 7.; format: functional; in short: as §1
[17] = system: Mus musculus; test: Antitumor effect (36 mg/kg) against EO771 mammary adenocarcinoma in mice measured as T/C(treated/control) on day 14.; format: functional; in short: as §1
[18] = system: Mus musculus; test: Antitumor effect (36 mg/kg) against EO771 mammary adenocarcinoma in mice measured as T/C(treated/control) on day 7.; format: functional; in short: as §1
[19] = system: Mus musculus; test: Antitumor effect (36 mg/kg) against EO771 mammary adenocarcinoma in mice measured as Toxic deaths/total on day 14.; format: functional; in short: as §2
[20] = system: Mus musculus; test: Antitumor effect (36 mg/kg) against EO771 mammary adenocarcinoma in mice measured as toxic deaths out of 10 mice tested; format: functional; in short: as §2
[21] = system: Mus musculus; test: Antitumor effect (36 mg/kg) against EO771 mammary adenocarcinoma in mice measured as average weight change on day 7; format: functional; in short: as §1
[22] = system: HL-60; test: The compound was tested for its growth inhibitory activity against HL60 cells.; format: functional, cell-based; details: Homo sapiens
[23] = system: CCRF S-180; test: The compound was tested for its growth inhibitory activity against S180 cells.; format: functional, cell-based; details: Mus musculus
[24] = target: T1, Thymidylate synthase; test: The compound was tested for its inhibitory activity against thymidylate synthase(TS) derived from H35F/F cells.
[25] = target: T3, Thymidylate synthase (Lactobacillus casei, UniProt P00469); test: The compound was tested for its inhibitory activity (IC50) against thymidylate synthase(TS) derived from Lactobacillus casei; design: species or system Lacticaseibacillus casei
T3 sequence (P00469 whole entry): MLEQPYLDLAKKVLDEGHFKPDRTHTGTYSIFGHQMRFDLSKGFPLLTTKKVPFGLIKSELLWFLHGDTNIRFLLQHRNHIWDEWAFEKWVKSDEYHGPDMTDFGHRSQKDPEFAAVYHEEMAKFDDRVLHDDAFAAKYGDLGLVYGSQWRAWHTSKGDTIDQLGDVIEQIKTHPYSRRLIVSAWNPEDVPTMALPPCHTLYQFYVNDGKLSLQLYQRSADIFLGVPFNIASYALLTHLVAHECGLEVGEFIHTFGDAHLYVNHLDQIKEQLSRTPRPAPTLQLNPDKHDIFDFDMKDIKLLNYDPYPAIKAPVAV

T1 sequence (P04818 whole entry): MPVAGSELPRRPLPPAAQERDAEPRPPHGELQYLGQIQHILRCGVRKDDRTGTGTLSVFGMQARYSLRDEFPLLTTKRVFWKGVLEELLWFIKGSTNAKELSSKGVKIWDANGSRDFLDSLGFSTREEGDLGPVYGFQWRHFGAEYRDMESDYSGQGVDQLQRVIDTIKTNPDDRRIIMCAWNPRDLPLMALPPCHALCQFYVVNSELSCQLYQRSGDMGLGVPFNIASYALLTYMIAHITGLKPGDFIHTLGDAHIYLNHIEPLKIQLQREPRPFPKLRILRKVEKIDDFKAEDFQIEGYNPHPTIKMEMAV

pIC50 [11]: 5.62
SMILES: C#CCN(Cc1ccc2nc(N)nc(O)c2n1)c1ccc(C(=O)NC(CCC(=O)O)C(=O)O)cc1 (stereo not given)

pKi [12]: 11.23 | pIC50 [13]: 9.19
SMILES: C#CCN(Cc1cnc2nc(N)nc(N)c2c1)c1ccc(C(=O)NC(CCC(=O)O)C(=O)O)cc1 (stereo not given)
Km [1]: 1.8 µM | k [9]: 0.23 min⁻¹

pIC50 [25]: 5.41
SMILES: C#CCN(Cc1cnc2nc(N)[nH]c(=O)c2n1)c1ccc(C(=O)NC(CCC(=O)O)C(=O)O)cc1 (stereo not given)

The next lines start with the molecule.

SMILES: CN(Cc1cnc2nc(N)nc(N)c2n1)c1ccc(C(=O)N[C@@H](CCC(=O)O)C(=O)O)cc1 [METHOTREXATE]
Km [1]: 4.86 µM | AWC [2]: 0.8 g | AWC [3]: -0.4 g | Toxic deaths [4]: 0 | Tumor free/total [5]: 0 | Tumor free/total [6]: 0 | T/C [7]: 0.79 | T/C [8]: 0.74 | k [9]: 0.21 min⁻¹ | Deaths/total [10]: 0

SMILES: C#CCN(Cc1cnc2nc(N)nc(N)c2c1C)c1ccc(C(=O)NC(CCC(=O)O)C(=O)O)cc1 (stereo not given)
pKi [12]: 11.16 | Km [1]: 0.57 µM | pIC50 [13]: 9.89 | AWC [14]: -0.6 g | Tumor free/total [15]: 2 | Tumor free/total [16]: 2 | T/C [17]: 0.08 | T/C [18]: 0.09 | Deaths/total [19]: 0 | Toxic deaths [20]: 0 | AWC [21]: -1.9 g | k [9]: 0.24 min⁻¹

SMILES: C#CCN(Cc1ccc2[nH]c(N)nc(=O)c2c1)c1ccc(C(=O)NC(CCC(=O)O)C(=O)O)cc1 (stereo not given)
pIC50 [22]: 5.28 | pIC50 [13]: 5.58 | pIC50 [23]: 5.71

SMILES: C#CCN(Cc1cnc2nc(N)nc(O)c2c1)c1ccc(C(=O)NC(CCC(=O)O)C(=O)O)cc1 (stereo not given)
pIC50 [22]: 6.14 | pIC50 [13]: 5.82 | pIC50 [23]: 5.63 | pIC50 [24]: 7.05
